Reference: ChEMBL document CHEMBL3603769, “1,5-Disubstituted benzimidazoles that direct cardiomyocyte differentiation from mouse embryonic stem cells” (2015)

Legend:
Format in all cases: functional, Embryonic stem cell
[1] = Induction of cardiomyogenesis in mouse ESC transfected with alpha-MHC at 0.78 to 12.5 uM treated on day 2 to 4 followed by cell reseeding in normal growth media on day 6, 8 measured on day 10 by GFP reporter gene assay relative to vehicle-treated control
Procedure, shortened: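 mESCs stably carrying αMHC-promoter eGFP, expanded feeder-free with LIF on poly-D-lysine (5 passages), then seeded about 1000 cells/well on gelatin in growth media without LIF. From day 2, compound added in equal volume of media at 2× final (0.78–12.5 μM; 50 mM DMSO stocks). Cultures kept at 37 °C, 5% CO2, fixed in paraformaldehyde on day 9 or 10 and DAPI-stained. αMHC-eGFP fluorescence imaged automatically and expressed as fold-change over DMSO-treated cells.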

[2] = Induction of cardiomyogenesis in mouse ESC transfected with alphaMHC-eGFP at 6 uM treated on day 2 to 4 followed by cell reseeding in normal growth media on day 6 and 8 measured on day 12 by alpha-Actinin Alexa568-based immunohistochemical analysis relative to vehicle-treated control
Procedure, shortened: (§1)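 αMHC-eGFP mESCs dosed at 3 or 6 μM on days 2 and 4, then fixed at day 10 or 12 in 4% paraformaldehyde for 40 min at room temperature. Cells were permeabilized and blocked 30 min in PBS with 10% horse serum and 0.2% Triton X-100. Staining used mouse anti-α-actinin (1:200, 60 min) then donkey anti-mouse Alexa568 (1:400, with DAPI, 60 min). Integrated Alexa568 intensity was reported relative to DMSO vehicle.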

[3] = Induction of cardiomyogenesis in mouse ESC transfected with alpha-MHC at 6 uM treated on day 2 to 4 followed by cell reseeding in normal growth media on day 6, 8 measured on day 12 by GFP reporter gene assay relative to vehicle-treated control
Procedure, shortened: (§2)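 αMHC-eGFP mESCs seeded in growth media without LIF, dosed at 3 or 6 μM on days 2 and 4, and fed growth media on days 6 and 8. Cultures were then fixed in 4% paraformaldehyde. Integrated intensity of αMHC-eGFP fluorescence was measured by automated imaging as fold increase over DMSO vehicle. nsRED autofluorescence was subtracted.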

[4] = Induction of cardiomyogenesis in mouse ESC transfected with alpha-MHC at 3 uM treated on day 2 to 4 followed by cell reseeding in normal growth media on day 6, 8 measured on day 12 by GFP reporter gene assay relative to vehicle-treated control; procedure, shortened: as §2
[5] = Induction of cardiomyogenesis in mouse ESC transfected with alphaMHC-eGFP at 3 uM treated on day 2 to 4 followed by cell reseeding in normal growth media on day 6 and 8 measured on day 12 by alpha-Actinin Alexa568-based immunohistochemical analysis relative to vehicle-treated control; procedure, shortened: as §1

| Compound | fold change (FC) [1] | other results |
| --- | --- | --- |
| c1ccc(-n2cnc3cc(NCc4cccs4)ccc32)cc1 | 0.75 | – |
| c1ccc(-n2cnc3cc(NCc4ccco4)ccc32)cc1 | 2.2 | – |
| Cc1nnc(Nc2ccc3c(c2)ncn3C)c2ccccc12 | 1.6 | – |
| Nc1ccc2c(c1)ncn2-c1ccccc1 | 3 | – |
| CC(=O)Nc1ccc2c(c1)ncn2-c1ccccc1 | 1.2 | – |
| Cc1nnc(Nc2ccc3c(c2)nc(N)n3-c2ccccc2)c2ccccc12 | 2.1 | – |
| Cc1nnc(Nc2ccc3c(c2)ncn3-c2ccccc2)c2ccccc12 | 9.6 | fold change (FC) [2]: 20; fold change (FC) [3]: 20; fold change (FC) [4]: 10; fold change (FC) [5]: 10 |
| COc1ccccc1-n1cnc2cc(Nc3nnc(C)c4ccccc34)ccc21 | 4.3 | – |
| COc1cccc(-n2cnc3cc(Nc4nnc(C)c5ccccc45)ccc32)c1 | 18.6 | – |
| CCCc1ccc(-n2cnc3cc(Nc4nnc(C)c5ccccc45)ccc32)cc1 | 0.7 | – |
| Cc1nnc(Nc2ccc3c(c2)ncn3-c2cccc(C(F)(F)F)c2)c2ccccc12 | 0.5 | – |
| Cc1nnc(Nc2ccc3c(c2)ncn3-c2ccccc2C(C)C)c2ccccc12 | 4.4 | – |
| COc1ccc(-n2cnc3cc(Nc4nnc(C)c5ccccc45)ccc32)cc1 | 10 | – |
| Cc1nnc(Nc2ccc3c(c2)ncn3-c2ccc(C(F)(F)F)cc2)c2ccccc12 | 1.6 | – |
| Cc1nnc(Nc2ccc3c(c2)ncn3-c2ccccc2O)c2ccccc12 | 2.1 | – |
| Cc1nnc(Nc2ccc3c(c2)ncn3C2CC2)c2ccccc12 | 0.9 | – |
| Cc1nnc(Nc2ccc3c(c2)ncn3C2CCCCC2)c2ccccc12 | 3.3 | – |
| Cc1nnc(Nc2ccc3c(c2)ncn3-c2ccccn2)c2ccccc12 | 2.2 | – |
| Cc1nnc(Nc2ccc3c(c2)ncn3C2CCOCC2)c2ccccc12 | 1.6 | – |
| Cc1nnc(Nc2ccc3c(c2)ncn3C2CCN(C)CC2)c2ccccc12 | 4.4 | – |
| COc1cccc(-n2cnc3cc(Nc4nncc5ccccc45)ccc32)c1 | 13.7 | – |
| COc1cccc(-n2cnc3cc(Nc4nnc(Cl)c5ccccc45)ccc32)c1 | 6.7 | – |
| COc1cccc(-n2cnc3cc(Nc4nnc(OC)c5ccccc45)ccc32)c1 | 7.1 | – |

| Compound | fold change (FC) [1] | other results |
| --- | --- | --- |
| COc1cccc(-n2cnc3cc(Nc4nnc(Cc5ccccc5)c5ccccc45)ccc32)c1 | 2 | – |
| COc1cccc(-n2cnc3cc(Nc4nnc(-c5ccccc5)c5ccccc45)ccc32)c1 | 1 | – |
| COc1cccc(-n2cnc3cc(NCCc4ccccc4)ccc32)c1 | 1.4 | – |
| COc1cccc(-n2cnc3cc(NCc4ccccc4OC)ccc32)c1 | 1.7 | – |
| Cn1cccc1CNc1ccc2c(c1)ncn2-c1ccccc1 | 1.6 | – |
| Clc1ncccc1CNc1ccc2c(c1)ncn2-c1ccccc1 | 1.4 | – |
| Brc1ccc(CNc2ccc3c(c2)ncn3-c2ccccc2)s1 | 3.1 | – |
| c1ccc(-c2ccc(CNc3ccc4c(c3)ncn4-c3ccccc3)cn2)cc1 | 3 | – |
| FC(F)(F)c1ccc(CNc2ccc3c(c2)ncn3-c2ccccc2)cn1 | 2.9 | – |
| c1ccc(CN2CCC(CNc3ccc4c(c3)ncn4-c3ccccc3)CC2)cc1 | 4.3 | – |
| COc1cccc(-n2cnc3cc(NC(=O)c4ccccn4)ccc32)c1 | 1.7 | – |
| COc1ccccc1-n1cnc2cc(Nc3ccc4ccccc4c3)ccc21 | 3.1 | – |
| COc1ccccc1-n1cnc2cc(Nc3ncccn3)ccc21 | 1.1 | – |
| c1ccc(-n2cnc3cc(Nc4cnccn4)ccc32)cc1 | 2.4 | – |
| c1ccc(-n2cnc3cc(Nc4cccnc4)ccc32)cc1 | 7.8 | – |
| COc1ccccc1-n1cnc2cc(Nc3ccccn3)ccc21 | 1.5 | – |
| COc1ccccc1-n1cnc2cc(Nc3ccccc3)ccc21 | 0.7 | – |
| COc1cccc(Nc2ccc3c(c2)ncn3-c2ccccc2OC)c1 | 3.8 | – |
| Cc1cccc(-n2cnc3cc(Nc4ccc(C)nn4)ccc32)c1 | 7.9 | – |
| COc1ccccc1-n1cnc2cc(Nc3nnc(C)c4ccccc34)cnc21 | 2.5 | – |
| Cc1nnc(Nc2ccc3c(ccn3-c3ccccc3)c2)c2ccccc12 | 2 | – |
| Cc1nnc(Nc2ccc3c(c2)nc(N(C)C)n3-c2ccccc2)c2ccccc12 | 3.7 | – |
| Cc1nnc(Nc2ccc3c(c2)nnn3-c2ccccc2)c2ccccc12 | 3.1 | – |
